Columns and labels:
Plasmodium falciparum [1] = assay: Antiplasmodial activity against chloroquine-resistant Plasmodium falciparum K1 after 72 hrs by SYBR Green-1 staining-based fluorescence assay; format: functional, organism-based; details: K1, 72 h
Procedure, shortened: (§1)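 Compounds were dissolved in DMSO as 10 mM stocks and two-fold serially diluted. Dilutions were incubated with a 1.0% parasitized cell suspension at 0.8% parasitemia, using an asynchronous culture with more than 80% ring stages. Incubation was 72 h at 37 °C in 5% CO2/air. Lysis buffer with 2x SYBR Green-1 was then added for 1 h at 37 °C, and fluorescence (RFU) was read at 485±20 nm.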

Plasmodium falciparum [2] = assay: Antiplasmodial activity against chloroquine-sensitive Plasmodium falciparum 3D7 after 72 hrs by SYBR Green-1 staining-based fluorescence assay; format: functional, organism-based; details: 3D7, 72 h; procedure, shortened: as §1
Plasmodium falciparum [3] = assay: Resistance index, ratio of IC50 for chloroquine-resistant Plasmodium falciparum K1 to IC50 for chloroquine-sensitive Plasmodium falciparum 3D7; format: functional
Procedure, shortened: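 The index is the IC50 against K1 divided by the IC50 against 3D7. Both IC50s come from the 72 h SYBR Green-1 fluorescence assay: two-fold serial dilutions from 10 mM DMSO stocks, 1.0% parasitized cells at 0.8% parasitemia (>80% rings), 37 °C, 5% CO2.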

[4] = Selectivity index, ratio of CC50 for African green monkey Vero cells to IC50 for Plasmodium falciparum; format: functional
Procedure, shortened: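 Vero cells exposed to compound dilutions for 72 h; cytotoxicity read by MTT, CC50 by nonlinear regression of dose-response curves. Antiplasmodial IC50 from P. falciparum asynchronous culture (>80% rings, 0.8% parasitemia, 1% hematocrit suspension), twofold serial dilutions, 72 h at 37 °C, 5% CO2, SYBR Green I fluorescence. SI = CC50/IC50.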

[5] = Association constant, log K of the compound in aqueous DMSO at pH 7.5 assessed as complex formation by UV spectrophotometry; format: physicochemical; details: buffer
Procedure, shortened: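 Spectrophotometric titration of hematin with compound in 40% aqueous DMSO, 20 mM HEPES, pH 7.5, 25 °C; hematin monomeric under these conditions. Association constant fitted for 1:1 compound:hematin complex. Means ± SD from at least three experiments in duplicate.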

[6] = Inhibition of beta-hematin formation assessed as inhibition of hemozoin formation by UV spectrophotometry; format: physicochemical
Procedure, shortened: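 β-Hematin polymerization induced by 1-oleoyl-rac-glycerol, read at 405 nm by UV spectrophotometry. Triplicate values expressed as percent inhibition relative to drug-free hemozoin formation. IC50 in millimolar equivalents of compound relative to hemin, from sigmoidal dose-response non-linear regression. Means ± SD from at least three experiments in duplicate.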

SMILES	IC50 (Plasmodium falciparum [1])	IC50 (Plasmodium falciparum [2])	Ratio IC50 (Plasmodium falciparum [3])	Ratio CC50/IC50 [4]	log K [5]	IC50 [6]	inhibition (INH) [6]
CC(C)(C)OC(=O)N[C@@H](Cc1ccccc1)C(=O)C=[N+]=[N-]	55.3 nM	–	–	–	–	–	–
C[C@H](Nc1ccnc2cc(Cl)ccc12)C(=O)NCCCN(C)C	> 500 nM	142 nM	>3.51	2606	5.34	0.176 mMequiv	Dose-dependent effect
CN1CCN(C(=O)CCNc2ccnc3cc(Cl)ccc23)CC1	398 nM	35.9 nM	11.1	6472	6.43	0.3293 mMequiv	Dose-dependent effect
CC(C)C[C@H](Nc1ccnc2cc(Cl)ccc12)C(=O)N1CCN(C)CC1	147 nM	60.2 nM	2.44	905	5.38	0.2283 mMequiv	Dose-dependent effect
CCN(CC)CCCNC(=O)[C@H](C)Nc1ccnc2cc(Cl)ccc12	> 500 nM	82.6 nM	>6.05	2585	5.27	0.2145 mMequiv	Dose-dependent effect
CC[C@H](C)[C@H](Nc1ccnc2cc(Cl)ccc12)C(=O)N1CCN(C)CC1	365 nM	83.8 nM	4.34	2188	5.72	0.2295 mMequiv	Dose-dependent effect
CN1CCN(C(=O)[C@H](CO)Nc2ccnc3cc(Cl)ccc23)CC1	925 nM	116 nM	7.96	1976	5.68	0.3604 mMequiv	Dose-dependent effect
CCN(CC)CCCC(C)Nc1ccnc2cc(Cl)ccc12 (centres undefined) [CHLOROQUINE]	–	–	–	–	5.52	0.17 mMequiv	–
C[C@H](Nc1ccnc2cc(Cl)ccc12)C(=O)N1CCN(c2ccccc2)CC1	> 500 nM	> 500 nM	–	–	5.94	0.2082 mMequiv	Dose-dependent effect
C[C@H](Nc1ccnc2cc(Cl)ccc12)C(=O)NCCN1CCCCC1	> 500 nM	64.1 nM	>7.8	3025	5.73	0.2166 mMequiv	Dose-dependent effect
CCN(CC)CCNC(=O)[C@H](C)Nc1ccnc2cc(Cl)ccc12	> 500 nM	35.4 nM	>14.13	5834	6.03	0.1531 mMequiv	Dose-dependent effect
C[C@H](Nc1ccnc2cc(Cl)ccc12)C(=O)N1CCN(C)CC1	207 nM	73.8 nM	2.79	2900	5.36	0.1677 mMequiv	Dose-dependent effect
CN1CCN(C(=O)CC[C@H](Cc2ccccc2)Nc2ccnc3cc(Cl)ccc23)CC1	71.2 nM	11.5 nM	6.18	11350	5.32	0.1961 mMequiv	Dose-dependent effect
CN1CCN(C(=O)C[C@H](Cc2ccccc2)Nc2ccnc3cc(Cl)ccc23)CC1	55.3 nM	19.2 nM	2.87	5846	5.8	0.1739 mMequiv	Dose-dependent effect
CN1CCN(C(=O)[C@H](Cc2ccccc2)Nc2ccnc3cc(Cl)ccc23)CC1	116 nM	109 nM	1.06	429	5.11	0.6619 mMequiv	Dose-dependent effect
CC(C)[C@H](Nc1ccnc2cc(Cl)ccc12)C(=O)N1CCN(C)CC1	599 nM	271 nM	2.21	1023	6.39	0.2349 mMequiv	Dose-dependent effect
CSCC[C@H](Nc1ccnc2cc(Cl)ccc12)C(=O)N1CCN(C)CC1	129 nM	58.4 nM	2.2	3821	5.04	0.3595 mMequiv	Dose-dependent effect
CC[C@H](C)[C@H](NC(=O)OC(C)(C)C)C(=O)C=[N+]=[N-]	168 nM	–	–	–	–	–	–
CN1CCN(C(=O)CCCNc2ccnc3cc(Cl)ccc23)CC1	781 nM	65.1 nM	11.99	4432	6.52	0.2023 mMequiv	Dose-dependent effect
C[C@H](O)[C@H](Nc1ccnc2cc(Cl)ccc12)C(=O)N1CCN(C)CC1	> 1380 nM	142 nM	>9.67	1934	6.07	0.3837 mMequiv	Dose-dependent effect
CC[C@H](C)[C@@H](CC(=O)N1CCN(C)CC1)Nc1ccnc2cc(Cl)ccc12	168 nM	33 nM	5.08	7613	6.26	0.2197 mMequiv	Dose-dependent effect
CC(C)[C@H](CC(=O)N1CCN(C)CC1)Nc1ccnc2cc(Cl)ccc12	324 nM	44.1 nM	7.33	6045	5.33	0.2286 mMequiv	Dose-dependent effect
CN1CCN(C(=O)[C@H](Cc2c[nH]c3ccccc23)Nc2ccnc3cc(Cl)ccc23)CC1	262 nM	223 nM	1.17	392	6.36	0.3302 mMequiv	Dose-dependent effect
CN1CCN(C(=O)CNc2ccnc3cc(Cl)ccc23)CC1	177 nM	149 nM	1.18	1566	7.34	0.1915 mMequiv	Dose-dependent effect
